Reference: ChEMBL document CHEMBL4725283, “Selective Peptidomimetic Inhibitors of NTMT1/2: Rational Design, Synthesis, Characterization, and Crystallographic Studies” (J Med Chem, 2020)
Active and inactive are the calls of the source. No cut-off for these calls is given here. Where a SMILES comes first, the peptide text is derived from it. [ ]: non-standard residue; d: D form. The star is where a group is joined. ξ: configuration not given here. ξαMeP = CC1(C(=O)O)CCCN1; X1 = O=C(Cc1ccc(O)cc1)*; PhAc = O=C(Cc1ccccc1)*; Bz = O=C(c1ccccc1)*

Key:
[1] = target: T1, N-terminal Xaa-Pro-Lys N-methyltransferase 1 (Homo sapiens) (UniProt Q9BV86); experiment: Substrate activity at recombinant human full-length His6-tagged NTMT1 (1 to 222 residues) expressed in Escherichia coli BL21-CodonPlus(DE3)-RIL competent cells by MALDI-MS analysis
T1 sequence (whole entry): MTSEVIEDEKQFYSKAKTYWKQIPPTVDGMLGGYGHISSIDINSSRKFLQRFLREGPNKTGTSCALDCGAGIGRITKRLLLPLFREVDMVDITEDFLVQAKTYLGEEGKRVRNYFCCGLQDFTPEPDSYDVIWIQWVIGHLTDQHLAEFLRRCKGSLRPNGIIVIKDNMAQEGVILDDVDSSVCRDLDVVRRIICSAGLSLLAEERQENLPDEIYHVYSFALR

[2] = target: T2, N-terminal Xaa-Pro-Lys N-methyltransferase 1 (Homo sapiens, UniProt Q9BV86); experiment: (§1) Inhibition of recombinant human full-length His6-tagged NTMT1 (1 to 222 residues) expressed in Escherichia coli BL21-CodonPlus(DE3)-RIL competent cells pre-incubated for 10 mins in presence of SAM and SAHH before RCC1-6 addition and measured after 15 mins by fluorescence based SAHH-coupled assay
T2 sequence (Q9BV86 whole entry): T1 sequence (whole entry)
Method in brief: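 Pre-incubated 10 min at 37 °C, then started with RCC1-6 (10 µL of 50 µM stock in 100 µL). Line 11 screened at 30 µM; line 12 used 0–100 µM three-fold series, four-parameter fit. Triplicate.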

[3] = target: T1, N-terminal Xaa-Pro-Lys N-methyltransferase 1 (Homo sapiens); experiment: as §1, with “cells at 30 uM” for “cells”, “assay relative to control” for “assay”; details: time 25.0 min
Method in brief: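 Pre-incubated 10 min at 37 °C, then started with RCC1-6 (10 µL of 50 µM stock in 100 µL). Read Ex 370/Em 500 nm for 15 min at 37 °C. Line 11 screened at 30 µM; line 12 used 0–100 µM three-fold series, four-parameter fit. Triplicate.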

[4] = Drug penetration in human HCT116 cells at 1 uM by MALDI-MS analysis; assay type: ADME, cell-based; details: hct-116, 1 µM
Method in brief: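 HCT116 cells in McCoy's 5A with 10% FBS and 1% antibiotic-antimycotic, seeded at 0.1 × 10^6 cells/mL in 24-well plates and incubated overnight at 37 °C, 5% CO2. Compound added and incubation continued for the specified time; TAT peptide run as control. Cells washed three times with PBS, freeze-lysed twice in liquid nitrogen, and lysate analysed by MALDI (DHB matrix) for intracellular compound.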

[5] = target: N-terminal Xaa-Pro-Lys N-methyltransferase 2 (Homo sapiens, UniProt Q5VVY1); experiment: Binding affinity to recombinant human full-length His6-tagged NTMT2 by ITC assay
Sequence of N-terminal Xaa-Pro-Lys N-methyltransferase 2 (Q5VVY1 whole entry): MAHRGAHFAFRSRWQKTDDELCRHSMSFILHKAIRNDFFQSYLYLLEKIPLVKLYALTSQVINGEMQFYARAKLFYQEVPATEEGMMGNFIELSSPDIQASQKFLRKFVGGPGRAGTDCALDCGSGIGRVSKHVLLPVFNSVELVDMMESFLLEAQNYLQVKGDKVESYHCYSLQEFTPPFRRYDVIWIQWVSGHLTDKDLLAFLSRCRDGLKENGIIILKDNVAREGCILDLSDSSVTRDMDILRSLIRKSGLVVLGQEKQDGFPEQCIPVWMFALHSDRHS
Method in brief: (§2)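 ITC at 25 °C. Purified protein (NTMT1 for line 1, NTMT2 for line 2) in 20 mM Tris-HCl pH 7.5, 150 mM NaCl, 0.5 mM TCEP at 30–50 µM final. Compound at 0.5–1 mM in the same buffer, titrated in as 26 injections of 10 µl, 180 s apart, reference power 15 µcal/sec.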

[6] = target: T1, N-terminal Xaa-Pro-Lys N-methyltransferase 1 (Homo sapiens); experiment: Inhibition of NTMT1 in human HCT116 cells assessed as decrease in me3-SPK level at 100 uM incubated for 72 hrs by Western blot analysis; assay type: cell-based
Method in brief: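 HCT116 cells seeded at 20,000 cells/well and treated 3 days with compound or PBS. Lysed in RIPA for 30 min on ice; equal protein (BCA) run on 12.5% SDS-PAGE and transferred to PVDF. Blotted with anti-me3-SPK (1:5000) overnight at 4 °C, with Lamin B1, SET and RCC1 antibodies, then HRP anti-rabbit.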

[7] = target: T2, N-terminal Xaa-Pro-Lys N-methyltransferase 1; experiment: Binding affinity to recombinant human full-length His6-tagged NTMT1 (1 to 222 residues) by ITC assay; method in brief: as §2

Row | SMILES | Activity [1] | IC50 [2] | also measured
1 | N=C(N)NCCC[C@@H](NC(=O)[C@H](CCCCN)NC(=O)[C@@H]1CCCN1C(=O)Cc1ccc(O)cc1)C(N)=O | inactive | 4.2 µM | –
2 | N=C(N)NCCC[C@H](NC(=O)[C@H](CCCCN)NC(=O)[C@@H]1CCCN1C(=O)CCc1ccc(N)cc1)C(N)=O | inactive | 12 µM | –
3 | N=C(N)NCCC[C@H](NC(=O)[C@H](CCCCN)NC(=O)c1ccccc1NC(=O)Cc1ccc(O)cc1)C(N)=O | inactive | > 100 µM | –
4 | N=C(N)NCCC[C@H](NC(=O)C[C@@H](CCCN)NC(=O)[C@@H]1CCCN1C(=O)Cc1ccc(O)cc1)C(N)=O | inactive | 32.9 µM | –
5 | N=C(N)NCC[C@H](CC(N)=O)NC(=O)[C@H](CCCCN)NC(=O)[C@@H]1CCCN1C(=O)Cc1ccc(O)cc1 | inactive | 6.4 µM | –
6 | N=C(N)NCCC[C@H](NC(=O)[C@H](CCCCN)NC(=O)[C@@H]1CCCN1C(=O)Cc1ccccc1)C(N)=O (PhAc-Pro-Lys-Arg-NH2) | inactive | 6.85 µM | inhibition [3]: > 50%
7 | C[C@H](NC(=O)[C@H](CCCCN)NC(=O)[C@@H]1CCCN1C(=O)Cc1ccc(O)cc1)C(N)=O | inactive | 4.8 µM | –
8 | N=C(N)NCCC[C@H](NC(=O)[C@H](CCCCN)NC(=O)[C@@H]1CCCN1CCc1ccc(O)cc1)C(N)=O | inactive | > 100 µM | –
9 | N=C(N)NCCC[C@H](NC(=O)[C@H](CCCCN)NC(=O)[C@@H]1CCCN1C(=O)c1ccccc1)C(N)=O (Bz-Pro-Lys-Arg-NH2) | inactive | > 100 µM | –
10 | CC1(C(=O)N[C@@H](CCCCN)C(=O)N[C@@H](CCCNC(=N)N)C(N)=O)CCCN1C(=O)Cc1ccccc1 (stereo partly drawn) (PhAc-[ξαMeP]-Lys-Arg-NH2) | inactive | > 100 µM | –
11 | N=C(N)NCCC[C@H](NC(=O)[C@H](CCCCN)NC(=O)c1cccc(NC(=O)Cc2ccc(O)cc2)c1)C(N)=O | inactive | > 100 µM | –
12 | N=C(N)NCCC[C@H](NC(=O)[C@H](CCCCN)NC(=O)[C@@H]1CCCN1C(=O)Cc1ccc(CO)cc1)C(N)=O | inactive | – | –
13 | COc1ccc(CC(=O)N2CCC[C@H]2C(=O)N[C@@H](CCCCN)C(=O)N[C@@H](CCCNC(=N)N)C(N)=O)cc1 | inactive | > 100 µM | –
14 | N=C(N)NCCC[C@H](NC(=O)[C@H](CCCCN)NC(=O)[C@@H]1CCCN1C(=O)c1ccco1)C(N)=O | inactive | > 100 µM | –
15 | N=C(N)NCCC[C@H](NC(=O)[C@H](CCCNC(=N)N)NC(=O)[C@H](CCCNC(=N)N)NC(=O)[C@H](CCCNC(=N)N)NC(=O)[C@H](CCCNC(=N)N)NC(=O)[C@H](CCCNC(=N)N)NC(=O)[C@H](CCCCN)NC(=O)[C@@H]1CCCN1C(=O)Cc1ccc(O)cc1)C(N)=O (X1-PKRRRRRR-NH2) | – | – | Drug uptake [4]: Active; Kd [5]: 1 µM; inhibition [6]: Active; Kd [7]: 0.3 µM
16 | C[C@@H](O)[C@H](NC(=O)[C@H](CCCCN)NC(=O)[C@@H]1CCCN1C(=O)Cc1ccc(O)cc1)C(N)=O | inactive | 4.8 µM | –
17 | N=C(N)NCCC[C@H](NC(=O)[C@H](CCCCN)NC(=O)[C@@H]1CCCN1C(=O)C1CCCC1)C(N)=O | inactive | > 100 µM | –
18 | N=C(N)NCCC[C@H](NC(=O)[C@H](CCCCN)NC(=O)[C@@H]1CCCN1C(=O)C1CCCCC1)C(N)=O | inactive | > 100 µM | –
19 | NCCCC[C@H](NC(=O)[C@@H]1CCCN1C(=O)Cc1ccc(O)cc1)C(N)=O | inactive | 16 µM | –
20 | NCCCC[C@H](NC(=O)[C@H](CCCCN)NC(=O)[C@@H]1CCCN1C(=O)Cc1ccc(O)cc1)C(N)=O | inactive | 1 µM | –
21 | N=C(N)NCCC[C@H](NC(=O)[C@H](CCCCN)NC(=O)[C@@H]1CCCN1C(=O)CCc1ccc(O)cc1)C(N)=O | inactive | 4.5 µM | –
22 | N=C(N)NCCC[C@H](NC(=O)[C@H](CCCNC(=N)N)NC(=O)[C@H](CCCNC(=N)N)NC(=O)[C@H](CCC(N)=O)NC(=O)[C@H](CCCNC(=N)N)NC(=O)[C@H](CCCNC(=N)N)NC(=O)[C@H](CCCCN)NC(=O)[C@H](CCCCN)NC(=O)[C@H](CCCNC(=N)N)NC(=O)CNC(=O)[C@H](CCCNC(=N)N)NC(=O)[C@H](CCCCN)NC(=O)[C@@H]1CCCN1C(=O)Cc1ccc(O)cc1)C(N)=O | – | – | Drug uptake [4]: Active; Kd [5]: 3.4 µM; Kd [7]: 0.6 µM
23 | NCCCC[C@H](NC(=O)[C@@H]1CCCN1C(=O)Cc1ccc(O)cc1)C(=O)NCC(N)=O | inactive | 13 µM | –
24 | N=C(N)NCCC[C@H](NC(=O)[C@H](CCCCN)NC(=O)[C@@H]1CCCN1C(=O)Cc1ccc(N)cc1)C(N)=O | inactive | 4.3 µM | –
